Measured values reported in ChEMBL document CHEMBL1126849, “Synthesis of A-ring fluorinated derivatives of (17 alpha,20E/Z)-[125I]iodovinylestradiols: effect on receptor binding and receptor-mediated target tissue uptake” (J Med Chem, 1993).

Key:
Rattus norvegicus [1] = experiment: Biodistribution in kidney of immature female rat after 12 hour administration of 3 micro Ci (111 kBq) in the absence of 60 microg estradiol; assay type: ADME, organism-based; conditions: in vivo
In short: (§1)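 Immature female Long Evans rats (21–24 days, 45–70 g), unanesthetized in retention cages, given 3 µCi (111 kBq) 125I-labeled steroid i.v. via lateral tail vein. Vehicle was ethanol diluted in saline containing 1% Tween-80, giving 9% ethanol final. The blocking group received 60 µg unlabeled estradiol co-injected. Rats were killed under ether by axillary bleeding, and tissues were KCl-washed and gamma-counted. Data are %ID/g, mean ± SE, n=3–5.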

Rattus norvegicus [2] = experiment: Biodistribution in kidney of immature female rat after 1 hr administration of 3 micro Ci (111 kBq) in the absence of 60 microg estradiol; assay type: ADME, organism-based; conditions: in vivo; in short: as §1
Rattus norvegicus [3] = experiment: Biodistribution in kidney of immature female rat after 1 hr administration of 3 micro Ci (111 kBq) in the presence of (+E2); assay type: ADME, organism-based; conditions: in vivo; in short: as §1
Rattus norvegicus [4] = experiment: Biodistribution in liver of immature female rat after 3 hour administration of 3 micro Ci (111 kBq) in the absence of 60 microg estradiol; assay type: ADME, organism-based; conditions: in vivo; in short: as §1
Rattus norvegicus [5] = experiment: Biodistribution in lungs of immature female rat after 1 hr administration of 3 micro Ci (111 kBq) in the absence of 60 microg estradiol; assay type: ADME, organism-based, Lung; conditions: in vivo; in short: as §1
Rattus norvegicus [6] = experiment: Biodistribution in fat of immature female rat after 5 hour administration of 3 micro Ci (111 kBq) in the absence of 60 microg estradiol; assay type: ADME, organism-based, Adipose tissue; conditions: in vivo; in short: as §1
Rattus norvegicus [7] = experiment: Biodistribution in muscle of immature female rat after 12 hour administration of 3 micro Ci (111 kBq) in the absence of 60 microg estradiol; assay type: ADME, organism-based, Muscle tissue; conditions: in vivo
In short: (§2)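 Immature female Long Evans rats (21–24 days, 45–70 g), three to five per group, given 125I-labeled steroid (3 μCi, 111 kBq) by lateral tail vein without anesthesia. Vehicle: ethanol diluted in saline with 1% Tween-80, final ethanol 9%, 0.22 μm filtered. +E2 groups received 60 μg unlabeled estradiol co-injected. Killed under ether at set times; tissues KCl-washed, blotted, weighed, gamma counted; %ID/g, mean with SE.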

Rattus norvegicus [8] = experiment: Biodistribution in muscle of immature female rat after 1 hr administration of 3 micro Ci (111 kBq) in the absence of 60 microg estradiol; assay type: ADME, organism-based, Muscle tissue; conditions: in vivo; in short: as §2
Rattus norvegicus [9] = experiment: Biodistribution in muscle of immature female rat after 1 hr administration of 3 micro Ci (111 kBq) in the presence of (+E2); assay type: ADME, organism-based, Muscle tissue; conditions: in vivo; in short: as §2
Rattus norvegicus [10] = experiment: Biodistribution in muscle of immature female rat after 5 hour administration of 3 micro Ci (111 kBq) in the absence of 60 microg estradiol; assay type: ADME, organism-based, Muscle tissue; conditions: in vivo; in short: as §2
Rattus norvegicus [11] = experiment: Biodistribution in spleen of immature female rat after 12 hour administration of 3 micro Ci (111 kBq) in the absence of 60 microg estradiol; assay type: ADME, organism-based; conditions: in vivo; in short: as §2
Rattus norvegicus [12] = experiment: Biodistribution in spleen of immature female rat after 3 hour administration of 3 micro Ci (111 kBq) in the absence of 60 microg estradiol; assay type: ADME, organism-based; conditions: in vivo; in short: as §2
Rattus norvegicus [13] = experiment: Biodistribution in blood of immature female rat after 12 hour administration of 3 micro Ci (111 kBq) in the absence of 60 microg estradiol; assay type: ADME, organism-based; conditions: in vivo; in short: as §1
Rattus norvegicus [14] = experiment: Biodistribution in blood of immature female rat after 1 hr administration of 3 micro Ci (111 kBq) in the absence of 60 microg estradiol; assay type: ADME, organism-based; conditions: in vivo; in short: as §1
Rattus norvegicus [15] = experiment: Biodistribution in blood of immature female rat after 3 hour administration of 3 micro Ci (111 kBq) in the absence of 60 microg estradiol; assay type: ADME, organism-based; conditions: in vivo; in short: as §1
Rattus norvegicus [16] = experiment: Biodistribution in blood of immature female rat after 5 hour administration of 3 micro Ci (111 kBq) in the absence of 60 microg estradiol; assay type: ADME, organism-based; conditions: in vivo; in short: as §1
Rattus norvegicus [17] = experiment: Biodistribution in kidney of immature female rat after 3 hour administration of 3 micro Ci (111 kBq) in the absence of 60 microg estradiol; assay type: ADME, organism-based; conditions: in vivo; in short: as §1
Rattus norvegicus [18] = experiment: Biodistribution in liver of immature female rat after 12 hour administration of 3 micro Ci (111 kBq) in the absence of 60 microg estradiol; assay type: ADME, organism-based; conditions: in vivo; in short: as §1
Rattus norvegicus [19] = experiment: Biodistribution in liver of immature female rat after 1 hr administration of 3 micro Ci (111 kBq) in the absence of 60 microg estradiol; assay type: ADME, organism-based; conditions: in vivo; in short: as §1
Rattus norvegicus [20] = experiment: Biodistribution in thyroid of immature female rat after 1 hr administration of 3 micro Ci (111 kBq) in the presence of (+E2); assay type: ADME, organism-based, Thyroid gland; conditions: in vivo; in short: as §2
Rattus norvegicus [21] = experiment: Biodistribution in uterus / spleen, muscle, lungs of immature female rat after 1 hr administration of 3 micro Ci (111 kBq) in the absence of 60 microg estradiol; assay type: ADME, organism-based; conditions: in vivo
In short: (§3)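 Same in vivo procedure: immature female Long Evans rats (21–24 days), three to five per group, 3 μCi (111 kBq) tracer i.v. via tail vein in 9% ethanol/saline/1% Tween-80, ± 60 μg estradiol co-injected at 1 h. Uterus %ID/g (gamma counting) divided by blood, or by nontarget organ (muscle, spleen, lungs), %ID/g to give ratios.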

Rattus norvegicus [22] = experiment: Biodistribution in uterus / spleen, muscle, lungs of immature female rat after 3 hour administration of 3 micro Ci (111 kBq) in the absence of 60 microg estradiol; assay type: ADME, organism-based; conditions: in vivo
In short: (§4)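 Immature female Long Evans rats (21–24 days, 45–70 g), 3–5 per group, unanesthetized in retention cages, given 3 μCi (111 kBq) 125I-labeled steroid by lateral tail vein. Vehicle: ethanol diluted with saline containing 1% Tween-80, final ethanol 9%. +E2 group co-injected 60 μg unlabeled estradiol (1 h only). Killed under ether; tissues KCl-washed, weighed, gamma-counted. Output: %ID/g (mean, SE) and uterus to blood or nontarget (muscle, spleen, lungs) ratios.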

Rattus norvegicus [23] = experiment: Biodistribution in uterus / spleen, muscle, lungs of immature female rat after 5 hour administration of 3 micro Ci (111 kBq) in the absence of 60 microg estradiol; assay type: ADME, organism-based; conditions: in vivo; in short: as §4
Rattus norvegicus [24] = experiment: Biodistribution in uterus of immature female rat after 1 hr administration of 3 micro Ci (111 kBq) in the absence of 60 microg estradiol; assay type: ADME, organism-based; conditions: in vivo; in short: as §4
Rattus norvegicus [25] = experiment: Biodistribution in thyroid of immature female rat after 5 hour administration of 3 micro Ci (111 kBq) in the absence of 60 microg estradiol; assay type: ADME, organism-based, Thyroid gland; conditions: in vivo; in short: as §2
Rattus norvegicus [26] = experiment: Biodistribution in uterus / blood of immature female rat after 12 hour administration of 3 micro Ci (111 kBq) in the absence of 60 microg estradiol; assay type: ADME, organism-based; conditions: in vivo; in short: as §3
[27] = target: T1, Estrogen receptor (Mus musculus) (UniProt O08537+P19785); experiment: Relative binding affinity (RBA) for murine cytoplasmic estrogen receptor at 25 degree C for 2 hr; assay type: protein assay
T1 sequence (O08537 whole entry, looked up): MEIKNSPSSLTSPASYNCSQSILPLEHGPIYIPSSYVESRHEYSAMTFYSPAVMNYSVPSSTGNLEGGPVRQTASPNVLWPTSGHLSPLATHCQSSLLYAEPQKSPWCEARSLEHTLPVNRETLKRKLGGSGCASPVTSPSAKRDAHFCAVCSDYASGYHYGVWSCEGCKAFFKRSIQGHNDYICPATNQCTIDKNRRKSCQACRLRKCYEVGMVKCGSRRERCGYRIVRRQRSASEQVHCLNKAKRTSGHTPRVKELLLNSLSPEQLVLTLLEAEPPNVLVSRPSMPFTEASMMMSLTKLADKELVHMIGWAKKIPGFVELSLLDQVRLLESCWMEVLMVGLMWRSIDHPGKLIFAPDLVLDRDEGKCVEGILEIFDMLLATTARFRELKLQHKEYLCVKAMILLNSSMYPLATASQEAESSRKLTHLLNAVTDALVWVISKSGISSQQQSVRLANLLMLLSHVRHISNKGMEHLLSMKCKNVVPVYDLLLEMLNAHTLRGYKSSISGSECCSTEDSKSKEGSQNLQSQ
T1 sequence (P19785 whole entry, looked up): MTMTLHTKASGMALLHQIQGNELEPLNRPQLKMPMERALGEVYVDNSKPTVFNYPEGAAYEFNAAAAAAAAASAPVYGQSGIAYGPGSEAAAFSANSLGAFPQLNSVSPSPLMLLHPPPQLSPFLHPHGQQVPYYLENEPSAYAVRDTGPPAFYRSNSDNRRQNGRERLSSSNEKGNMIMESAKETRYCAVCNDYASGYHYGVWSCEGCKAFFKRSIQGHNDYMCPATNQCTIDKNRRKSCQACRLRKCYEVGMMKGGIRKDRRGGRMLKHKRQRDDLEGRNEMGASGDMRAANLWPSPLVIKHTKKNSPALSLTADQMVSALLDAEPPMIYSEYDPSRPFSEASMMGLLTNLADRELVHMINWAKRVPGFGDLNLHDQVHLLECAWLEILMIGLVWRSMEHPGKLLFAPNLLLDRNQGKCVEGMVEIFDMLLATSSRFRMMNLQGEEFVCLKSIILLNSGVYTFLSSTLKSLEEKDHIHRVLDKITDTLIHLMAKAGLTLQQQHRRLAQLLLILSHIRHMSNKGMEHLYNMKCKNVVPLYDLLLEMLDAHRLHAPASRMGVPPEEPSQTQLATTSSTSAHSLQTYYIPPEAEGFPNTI
In short: (§5)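 Murine uterine cytoplasmic extract incubated 2 h at 4 °C or at 25 °C with 20 nM [3H]estradiol and competitors at 2 nM–20 μM. RBA is taken as 100 × the ratio of competitor to unlabeled estradiol concentration needed for 50% competition of specific [3H]estradiol binding.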

[28] = target: T1, Estrogen receptor (Mus musculus); experiment: Relative binding affinity (RBA) for murine cytoplasmic estrogen receptor at 4C for 18 hr; assay type: protein assay
In short: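 Competitive binding on murine uterine cytoplasmic extract with 20 nM [3H]estradiol and competitor steroids at 2 nM–20 μM, incubated 18 h at 0–4 °C. RBA = 100 × ratio of […] concentration giving 50% competition for specific binding. Mean of three experiments with SD.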

[29] = target: T1, Estrogen receptor (Mus musculus); experiment: Relative binding affinity (RBA) for murine cytoplasmic estrogen receptor at 4C for 2 hr; assay type: protein assay; in short: as §5

Row | ID/g (Rattus norvegicus [1]) [%] | ID/g (Rattus norvegicus [2]) [%] | ID/g (Rattus norvegicus [3]) [%] | ID/g (Rattus norvegicus [5]) [%] | ID/g (Rattus norvegicus [6]) [%] | ID/g (Rattus norvegicus [7]) [%] | ID/g (Rattus norvegicus [8]) [%] | ID/g (Rattus norvegicus [9]) [%] | ID/g (Rattus norvegicus [10]) [%] | ID/g (Rattus norvegicus [11]) [%] | ID/g (Rattus norvegicus [12]) [%] | ID/g (Rattus norvegicus [13]) [%] | ID/g (Rattus norvegicus [14]) [%] | ID/g (Rattus norvegicus [15]) [%] | ID/g (Rattus norvegicus [16]) [%] | ID/g (Rattus norvegicus [17]) [%] | ID/g (Rattus norvegicus [18]) [%] | ID/g (Rattus norvegicus [19]) [%] | ID/g (Rattus norvegicus [20]) [%] | ID/g (Rattus norvegicus [24]) [%] | Structure (SMILES) | also measured
1 | 0.14 | 0.88 | 0.65 | 0.81 | 1.13 | 0.05 | 0.57 | 2.16 | 0.14 | 0.17 | 0.29 | 0.17 | 0.61 | 0.42 | 0.3 | 0.53 | 0.81 | 2.25 | 36.11 | 4.41 | C[C@]12CC[C@@H]3c4cc(F)c(O)cc4CC[C@H]3[C@@H]1CC[C@@]2(O)/C=C\I | ID/g (Rattus norvegicus [4]): 1.76%; uterus-to-nontarget tissue uptake ratio (Rattus norvegicus [21]): 7.32%; Uterus to nontarget tissue (spleen, muscle, lungs) uptake ratio (Rattus norvegicus [22]): 17.64%; uterus to nontarget tissue ratio (Rattus norvegicus [23]): 18.05%; ID/g (Rattus norvegicus [25]): 149.9%; Uterus-to-blood radioactivity ratio (dimensionless) (Rattus norvegicus [26]): 15.69%; RBA [27]: 99; RBA [28]: 53.7; RBA [29]: 40.1
2 | 0.74 | 1.87 | 0.85 | 1.89 | 1.71 | 0.37 | 1.26 | 0.51 | 0.38 | 0.43 | 0.48 | 0.24 | 0.71 | 0.48 | 0.47 | 0.82 | 1.78 | 3.49 | 50.6 | 10.44 | C[C@]12CC[C@@H]3c4ccc(O)c(F)c4CC[C@H]3[C@@H]1CC[C@@]2(O)/C=C\I | ID/g (Rattus norvegicus [4]): 1.95%; uterus-to-nontarget tissue uptake ratio (Rattus norvegicus [21]): 8.31%; Uterus to nontarget tissue (spleen, muscle, lungs) uptake ratio (Rattus norvegicus [22]): 12.16%; uterus to nontarget tissue ratio (Rattus norvegicus [23]): 28.59%; ID/g (Rattus norvegicus [25]): 117%; Uterus-to-blood radioactivity ratio (dimensionless) (Rattus norvegicus [26]): 27.32%; RBA [27]: 203; RBA [28]: 66.9; RBA [29]: 47.4
3 | 0.08 | 0.93 | 0.87 | 0.89 | 1.67 | 0.06 | 0.46 | 0.58 | 0.14 | 0.1 | 0.36 | 0.16 | 0.78 | 0.96 | 0.26 | 0.59 | 0.59 | 2.91 | 65.69 | 3.75 | C[C@]12CC[C@@H]3c4ccc(O)c(F)c4CC[C@H]3[C@@H]1CC[C@@]2(O)/C=C/I | ID/g (Rattus norvegicus [4]): 2.2%; uterus-to-nontarget tissue uptake ratio (Rattus norvegicus [21]): 6.39%; Uterus to nontarget tissue (spleen, muscle, lungs) uptake ratio (Rattus norvegicus [22]): 11.38%; uterus to nontarget tissue ratio (Rattus norvegicus [23]): 10.41%; ID/g (Rattus norvegicus [25]): 208%; Uterus-to-blood radioactivity ratio (dimensionless) (Rattus norvegicus [26]): 2.76%; RBA [27]: 29.1; RBA [28]: 55.9; RBA [29]: 58.7
4 | 0.06 | 0.87 | 0.66 | 1 | 2.39 | 0.03 | 0.73 | 0.54 | 0.28 | 0.05 | 0.32 | 0.08 | 0.53 | 0.42 | 0.29 | 0.47 | 1.58 | 3.95 | 22 | 1 | C[C@]12CC[C@@H]3c4cc(F)c(O)cc4CC[C@H]3[C@@H]1CC[C@@]2(O)/C=C/I | ID/g (Rattus norvegicus [25]): 43.46%; RBA [27]: 5.3; RBA [28]: 6.2; RBA [29]: 30.4
